In the M2OR odorant receptor database:

Assays:
Conditions in all cases: stereoisomer not certain
[1] = biological target: T1, UniProt Q8VG27
T1 sequence (whole entry): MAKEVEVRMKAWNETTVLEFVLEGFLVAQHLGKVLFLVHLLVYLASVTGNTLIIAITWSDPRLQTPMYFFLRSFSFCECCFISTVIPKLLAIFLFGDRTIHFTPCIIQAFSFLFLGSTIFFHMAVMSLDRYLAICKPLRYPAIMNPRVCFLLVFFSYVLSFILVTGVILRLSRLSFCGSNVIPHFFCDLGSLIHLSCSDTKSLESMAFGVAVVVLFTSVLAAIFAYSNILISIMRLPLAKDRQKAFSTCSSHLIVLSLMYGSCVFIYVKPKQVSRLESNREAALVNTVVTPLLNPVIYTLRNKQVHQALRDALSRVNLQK
Summary of the method: (§1)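 Each entry records the cell line, G-protein, co-transfected protein and tags used. Methods varied with the source, often transient luciferase assays in mammalian cell lines. A receptor–molecule pair is called responsive (active) if the original authors judged its signal statistically different from baseline and non-responsive (inactive) otherwise.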

[2] = biological target: T2, UniProt Q8VG49
T2 sequence (whole entry): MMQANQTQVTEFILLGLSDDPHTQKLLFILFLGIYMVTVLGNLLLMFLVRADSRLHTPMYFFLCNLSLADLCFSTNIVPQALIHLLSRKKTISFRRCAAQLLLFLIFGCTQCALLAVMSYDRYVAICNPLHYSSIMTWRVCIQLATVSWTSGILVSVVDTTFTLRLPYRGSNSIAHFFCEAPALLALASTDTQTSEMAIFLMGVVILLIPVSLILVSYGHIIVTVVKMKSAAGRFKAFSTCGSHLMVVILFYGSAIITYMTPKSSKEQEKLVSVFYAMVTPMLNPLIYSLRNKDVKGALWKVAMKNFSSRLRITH
Summary of the method: as §1

[3] = biological target: T3, UniProt Q8VG53
T3 sequence (whole entry): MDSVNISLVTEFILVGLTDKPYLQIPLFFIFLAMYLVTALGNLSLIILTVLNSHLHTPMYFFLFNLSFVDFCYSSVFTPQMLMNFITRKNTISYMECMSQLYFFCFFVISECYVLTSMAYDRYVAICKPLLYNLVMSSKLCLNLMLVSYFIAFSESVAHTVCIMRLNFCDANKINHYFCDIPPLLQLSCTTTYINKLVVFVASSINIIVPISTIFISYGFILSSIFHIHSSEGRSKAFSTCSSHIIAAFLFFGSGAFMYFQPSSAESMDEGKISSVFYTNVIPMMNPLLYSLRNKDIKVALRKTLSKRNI
Summary of the method: as §1

[4] = biological target: T4, UniProt Q8VG64
T4 sequence (whole entry): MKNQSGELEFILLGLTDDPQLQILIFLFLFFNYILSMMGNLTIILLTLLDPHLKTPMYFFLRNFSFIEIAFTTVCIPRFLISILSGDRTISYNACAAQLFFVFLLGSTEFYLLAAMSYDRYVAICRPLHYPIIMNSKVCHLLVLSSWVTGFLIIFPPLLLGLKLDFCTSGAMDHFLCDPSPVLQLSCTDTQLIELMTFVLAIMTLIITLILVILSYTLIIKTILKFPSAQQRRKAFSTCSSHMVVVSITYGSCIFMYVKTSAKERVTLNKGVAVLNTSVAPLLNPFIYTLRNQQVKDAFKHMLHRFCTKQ
Summary of the method: as §1

[5] = biological target: T5, UniProt Q8VG77
T5 sequence (whole entry): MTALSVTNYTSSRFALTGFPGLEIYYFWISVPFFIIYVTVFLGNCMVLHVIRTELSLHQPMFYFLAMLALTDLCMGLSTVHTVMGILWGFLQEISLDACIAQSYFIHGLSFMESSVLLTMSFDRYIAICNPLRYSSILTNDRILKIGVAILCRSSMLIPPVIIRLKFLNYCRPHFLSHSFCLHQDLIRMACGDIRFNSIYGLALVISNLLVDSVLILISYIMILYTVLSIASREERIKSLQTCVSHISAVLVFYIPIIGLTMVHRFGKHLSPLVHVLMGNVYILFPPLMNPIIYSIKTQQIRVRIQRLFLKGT
Summary of the method: as §1

[6] = biological target: T6, UniProt Q8VG96
T6 sequence (whole entry): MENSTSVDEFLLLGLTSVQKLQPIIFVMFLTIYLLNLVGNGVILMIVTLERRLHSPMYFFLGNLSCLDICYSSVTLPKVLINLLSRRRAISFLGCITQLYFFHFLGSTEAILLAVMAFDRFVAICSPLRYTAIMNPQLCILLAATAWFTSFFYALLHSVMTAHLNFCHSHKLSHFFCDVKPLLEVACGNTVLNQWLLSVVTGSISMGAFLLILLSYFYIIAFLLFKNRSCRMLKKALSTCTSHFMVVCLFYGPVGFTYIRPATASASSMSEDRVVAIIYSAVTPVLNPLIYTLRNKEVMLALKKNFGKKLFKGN
Summary of the method: as §1

[7] = biological target: T7, UniProt Q8VGB9
T7 sequence (whole entry): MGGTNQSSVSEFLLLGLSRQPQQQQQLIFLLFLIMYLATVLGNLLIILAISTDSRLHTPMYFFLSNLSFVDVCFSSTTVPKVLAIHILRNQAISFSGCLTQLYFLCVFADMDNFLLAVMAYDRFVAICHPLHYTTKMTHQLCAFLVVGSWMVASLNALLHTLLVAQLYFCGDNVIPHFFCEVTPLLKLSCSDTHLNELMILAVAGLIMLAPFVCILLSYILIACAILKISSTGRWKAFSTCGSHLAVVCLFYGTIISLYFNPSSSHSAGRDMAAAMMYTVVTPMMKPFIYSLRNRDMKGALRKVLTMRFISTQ
Summary of the method: as §1

[8] = biological target: T8, UniProt Q8VGC6
T8 sequence (whole entry): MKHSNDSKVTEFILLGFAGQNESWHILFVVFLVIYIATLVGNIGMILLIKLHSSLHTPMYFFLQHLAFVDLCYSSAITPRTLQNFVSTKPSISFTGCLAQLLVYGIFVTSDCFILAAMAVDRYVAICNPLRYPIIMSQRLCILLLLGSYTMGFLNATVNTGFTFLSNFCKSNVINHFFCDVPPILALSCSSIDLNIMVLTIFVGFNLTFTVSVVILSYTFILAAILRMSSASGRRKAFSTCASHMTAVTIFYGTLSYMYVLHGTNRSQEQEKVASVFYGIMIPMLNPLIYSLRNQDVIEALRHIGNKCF
Summary of the method: as §1

[9] = biological target: T9, UniProt Q8VGD7
T9 sequence (whole entry): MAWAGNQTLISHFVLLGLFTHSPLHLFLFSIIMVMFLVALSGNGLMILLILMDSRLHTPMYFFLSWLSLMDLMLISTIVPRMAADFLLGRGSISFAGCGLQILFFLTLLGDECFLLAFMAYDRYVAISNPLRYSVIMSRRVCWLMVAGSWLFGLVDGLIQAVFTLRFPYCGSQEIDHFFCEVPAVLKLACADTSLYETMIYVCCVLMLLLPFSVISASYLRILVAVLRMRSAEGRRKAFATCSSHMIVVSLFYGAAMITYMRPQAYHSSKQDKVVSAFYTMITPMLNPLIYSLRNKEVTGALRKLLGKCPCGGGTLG
Summary of the method: as §1

[10] = biological target: UniProt Q8VGE3
Summary of the method: as §1

[11] = biological target: T10, UniProt Q8VGH1
T10 sequence (whole entry): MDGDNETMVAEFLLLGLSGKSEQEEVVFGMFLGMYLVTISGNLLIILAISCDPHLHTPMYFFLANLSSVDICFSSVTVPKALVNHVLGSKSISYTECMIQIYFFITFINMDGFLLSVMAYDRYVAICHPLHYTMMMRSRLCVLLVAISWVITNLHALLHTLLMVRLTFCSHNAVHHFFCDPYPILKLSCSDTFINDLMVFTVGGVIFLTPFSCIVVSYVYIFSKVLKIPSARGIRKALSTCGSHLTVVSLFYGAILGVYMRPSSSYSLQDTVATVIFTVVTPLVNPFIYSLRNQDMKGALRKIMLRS
Summary of the method: as §1

[12] = biological target: T11, UniProt Q8VGJ1
T11 sequence (whole entry): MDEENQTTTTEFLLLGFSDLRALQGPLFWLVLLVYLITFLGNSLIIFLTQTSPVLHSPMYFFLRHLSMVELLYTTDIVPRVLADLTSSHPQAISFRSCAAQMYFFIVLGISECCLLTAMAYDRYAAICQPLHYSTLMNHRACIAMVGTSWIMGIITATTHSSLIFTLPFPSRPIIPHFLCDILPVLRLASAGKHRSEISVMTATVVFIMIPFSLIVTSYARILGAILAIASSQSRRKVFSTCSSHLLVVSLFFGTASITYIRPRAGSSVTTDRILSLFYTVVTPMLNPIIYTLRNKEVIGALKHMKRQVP
Summary of the method: as §1

[13] = biological target: T12, UniProt Q8VGJ3
T12 sequence (whole entry): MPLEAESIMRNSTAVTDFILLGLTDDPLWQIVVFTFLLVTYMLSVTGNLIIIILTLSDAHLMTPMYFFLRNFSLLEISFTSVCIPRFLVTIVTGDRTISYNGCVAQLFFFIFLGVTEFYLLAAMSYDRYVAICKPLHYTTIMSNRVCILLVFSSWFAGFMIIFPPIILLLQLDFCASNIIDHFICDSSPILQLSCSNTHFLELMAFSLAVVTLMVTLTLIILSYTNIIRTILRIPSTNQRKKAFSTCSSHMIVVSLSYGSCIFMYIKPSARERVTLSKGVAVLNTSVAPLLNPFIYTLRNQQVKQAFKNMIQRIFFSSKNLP
Summary of the method: as §1

[14] = biological target: T13, UniProt Q8VGJ5
T13 sequence (whole entry): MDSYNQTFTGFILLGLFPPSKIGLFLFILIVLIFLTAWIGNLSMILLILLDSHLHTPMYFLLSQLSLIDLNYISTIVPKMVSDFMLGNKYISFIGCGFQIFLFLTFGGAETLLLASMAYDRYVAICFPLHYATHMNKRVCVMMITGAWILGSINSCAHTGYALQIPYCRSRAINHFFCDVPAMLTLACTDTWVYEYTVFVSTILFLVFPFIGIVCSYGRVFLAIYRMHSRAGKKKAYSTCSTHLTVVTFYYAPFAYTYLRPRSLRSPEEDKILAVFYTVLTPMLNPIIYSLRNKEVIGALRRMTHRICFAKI
Summary of the method: as §1

[15] = biological target: UniProt Q8VGK6
Summary of the method: as §1

[16] = biological target: T14, UniProt Q8VGL0
T14 sequence (whole entry): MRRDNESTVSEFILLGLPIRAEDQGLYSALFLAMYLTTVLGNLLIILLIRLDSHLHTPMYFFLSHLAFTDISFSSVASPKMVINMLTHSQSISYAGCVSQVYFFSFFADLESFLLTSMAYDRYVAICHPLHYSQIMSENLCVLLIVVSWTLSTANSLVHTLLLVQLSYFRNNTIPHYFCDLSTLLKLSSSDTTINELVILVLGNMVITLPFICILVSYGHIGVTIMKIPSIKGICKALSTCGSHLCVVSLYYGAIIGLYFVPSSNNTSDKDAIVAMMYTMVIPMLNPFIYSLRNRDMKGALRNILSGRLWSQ
Summary of the method: as §1

[17] = biological target: T15, UniProt Q8VGL7
T15 sequence (whole entry): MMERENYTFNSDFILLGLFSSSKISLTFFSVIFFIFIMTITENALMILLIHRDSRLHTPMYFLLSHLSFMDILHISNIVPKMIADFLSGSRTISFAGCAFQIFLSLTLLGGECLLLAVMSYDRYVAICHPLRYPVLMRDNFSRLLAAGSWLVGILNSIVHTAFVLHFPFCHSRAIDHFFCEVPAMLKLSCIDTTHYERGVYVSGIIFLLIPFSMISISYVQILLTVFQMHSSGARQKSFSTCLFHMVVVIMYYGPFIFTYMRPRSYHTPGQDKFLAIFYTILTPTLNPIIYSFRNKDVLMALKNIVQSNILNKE
Summary of the method: as §1

UniProt Q8VGK6, sequence (Q8VGK6 as listed by the source): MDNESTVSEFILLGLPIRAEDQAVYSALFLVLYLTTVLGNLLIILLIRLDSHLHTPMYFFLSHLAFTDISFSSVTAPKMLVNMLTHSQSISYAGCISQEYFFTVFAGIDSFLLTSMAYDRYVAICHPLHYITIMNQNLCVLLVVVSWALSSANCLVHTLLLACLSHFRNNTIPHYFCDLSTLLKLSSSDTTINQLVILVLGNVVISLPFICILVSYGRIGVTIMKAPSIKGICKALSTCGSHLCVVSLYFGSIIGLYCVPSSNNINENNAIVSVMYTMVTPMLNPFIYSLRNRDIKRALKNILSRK
UniProt Q8VGE3, sequence (Q8VGE3 as listed by the source): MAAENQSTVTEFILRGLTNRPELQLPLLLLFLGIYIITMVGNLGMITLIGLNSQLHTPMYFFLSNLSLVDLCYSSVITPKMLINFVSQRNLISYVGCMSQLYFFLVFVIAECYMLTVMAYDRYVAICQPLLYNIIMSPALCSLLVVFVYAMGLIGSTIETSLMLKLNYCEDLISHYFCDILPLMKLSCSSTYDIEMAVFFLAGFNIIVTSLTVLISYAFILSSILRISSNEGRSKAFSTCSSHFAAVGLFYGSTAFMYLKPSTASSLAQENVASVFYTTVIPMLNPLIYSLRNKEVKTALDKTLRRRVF

O=C1CCOc2ccccc21
odorant receptor agonist call [1]: inactive
odorant receptor agonist call [2]: inactive
odorant receptor agonist call [3]: inactive
odorant receptor agonist call [4]: inactive
odorant receptor agonist call [5]: inactive
odorant receptor agonist call [6]: inactive
odorant receptor agonist call [7]: inactive
odorant receptor agonist call [8]: inactive
odorant receptor agonist call [9]: active
odorant receptor agonist call [10]: active
odorant receptor agonist call [11]: active
odorant receptor agonist call [12]: inactive
odorant receptor agonist call [13]: inactive
odorant receptor agonist call [14]: active
odorant receptor agonist call [15]: active
odorant receptor agonist call [16]: inactive
odorant receptor agonist call [17]: active

CC(=O)Oc1ccccc1
odorant receptor agonist call [1]: inactive
odorant receptor agonist call [2]: inactive
odorant receptor agonist call [3]: inactive
odorant receptor agonist call [4]: inactive
odorant receptor agonist call [5]: inactive
odorant receptor agonist call [6]: active
odorant receptor agonist call [7]: inactive
odorant receptor agonist call [8]: active
odorant receptor agonist call [9]: inactive
odorant receptor agonist call [11]: inactive
odorant receptor agonist call [12]: inactive
odorant receptor agonist call [13]: inactive
odorant receptor agonist call [14]: inactive
odorant receptor agonist call [16]: inactive
odorant receptor agonist call [17]: inactive

CCCCCCCCCS
odorant receptor agonist call [1]: inactive
odorant receptor agonist call [2]: active
odorant receptor agonist call [3]: inactive
odorant receptor agonist call [4]: inactive
odorant receptor agonist call [5]: inactive
odorant receptor agonist call [6]: inactive
odorant receptor agonist call [7]: inactive
odorant receptor agonist call [8]: active
odorant receptor agonist call [9]: inactive
odorant receptor agonist call [11]: inactive
odorant receptor agonist call [12]: inactive
odorant receptor agonist call [13]: inactive
odorant receptor agonist call [14]: inactive
odorant receptor agonist call [16]: inactive
odorant receptor agonist call [17]: inactive

CCCCCCC(C)=O
odorant receptor agonist call [1]: inactive
odorant receptor agonist call [2]: inactive
odorant receptor agonist call [3]: inactive
odorant receptor agonist call [4]: inactive
odorant receptor agonist call [5]: inactive
odorant receptor agonist call [6]: inactive
odorant receptor agonist call [7]: inactive
odorant receptor agonist call [8]: active
odorant receptor agonist call [9]: inactive
odorant receptor agonist call [11]: inactive
odorant receptor agonist call [12]: inactive
odorant receptor agonist call [13]: inactive
odorant receptor agonist call [14]: active
odorant receptor agonist call [16]: inactive
odorant receptor agonist call [17]: inactive

CCCCCC=CCCC=O
odorant receptor agonist call [1]: inactive
odorant receptor agonist call [3]: inactive
odorant receptor agonist call [4]: inactive
odorant receptor agonist call [7]: inactive
odorant receptor agonist call [8]: inactive
odorant receptor agonist call [13]: inactive
odorant receptor agonist call [16]: inactive

CC(=O)C=CC1=C(C)CCCC1(C)C
odorant receptor agonist call [1]: inactive
odorant receptor agonist call [3]: inactive
odorant receptor agonist call [4]: inactive
odorant receptor agonist call [7]: inactive
odorant receptor agonist call [8]: inactive
odorant receptor agonist call [13]: inactive
odorant receptor agonist call [16]: inactive
